Data reported in ChEMBL document CHEMBL2311373, “Monocyclic β-lactams as antibacterial agents: facing antioxidant activity of N-methylthio-azetidinones” (2013).
Values after ≈ are worked out from the molar mass of the structure shown. Active and inactive are the calls of the source. The rule behind the calls is not given here.

Tests used:
[1] = Antioxidant activity assessed as Fe (II) equivalent of (TPTZ)2Fe3+ reducing activity after 4 mins by FRAP assay; type: functional
Procedure, shortened: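 FRAP reagent made from TPTZ and FeCl₃ in aqueous acetate buffer. Reagent and diluted sample mixed in a cuvette; absorbance of the blue Fe²⁺ complex at 593 nm read exactly 4 min later at 25.0 °C. Four or five sample concentrations tested. Slope of absorbance vs concentration divided by the FeSO₄ standard slope gives activity in mmol equiv Fe²⁺.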

[2] = tested on: Radical scavenging activity; test: Antioxidant activity assessed as trolox equivalent of DPPH radical scavenging activity after 15 mins by spectroscopic analysis; type: functional
Procedure, shortened: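 Absorbance at 515 nm of methanolic DPPH radical read before (A₀) and 15 min after (Af) adding sample. Inhibition % = (1 − Af/A₀) × 100. Plots of % inhibition vs concentration were fitted with lines through the origin and compared with the Trolox standard.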

Staphylococcus aureus = test: Antibacterial activity against methicillin-resistant Staphylococcus aureus clinical isolates from cystic fibrosis patients assessed as growth inhibition by CLSI broth microdilution method
[3] = Antioxidant activity assessed as trolox equivalent of ABTS radical scavenging activity at pH 7.4 after 6 mins by TEAC assay; type: functional
Procedure, shortened: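 ABTS radical cation preformed with K₂S₂O₈ in PBS, pH 7.4. Diluted radical solution mixed with sample dissolved in DMSO; absorbance at 734 nm read exactly 6 min later at 30.0 °C. A DMSO blank was run, and the Trolox standard was treated the same way and checked before each series. Activity is given as a ratio to Trolox with its standard error.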

[4] = Antioxidant activity assessed as resorcinol equivalent of peroxy radical scavenging activity at pH 2.2 by BR assay; type: functional
Procedure, shortened: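 Briggs-Rauscher oscillating reaction thermostated at 25.0 °C. The resorcinol standard line was checked before each series. Relative antioxidant activity is taken from the sample and resorcinol concentrations that give the same effect.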

[5] = Antioxidant activity of the compound by voltammetric analysis; type: functional
[6] = tested on: Radical scavenging activity; test: Antioxidant activity assessed as trolox equivalent of DPPH radical scavenging activity by spectroscopic analysis; type: functional

Compound	Activity [1]	Activity [2]	MIC50 (Staphylococcus aureus)	MIC90 (Staphylococcus aureus)	Activity [3]	Activity [4]	MIC (Staphylococcus aureus)	Activity [5]	Activity [6]
CSN1C(=O)[C@H]([C@@H](C)O)[C@H]1SC(C)=O	inactive	inactive	64 µg/mL (≈ 272 µM)	128 µg/mL (≈ 544 µM)	inactive	inactive			
CSN1C(=O)CC1SC(C)=O (stereo not drawn)	inactive	inactive	16 µg/mL (≈ 83.6 µM)	32 µg/mL (≈ 167 µM)	inactive	inactive	16 µg/mL (≈ 83.6 µM)		
CSN1C(=O)[C@H]([C@@H](C)OC(=O)/C=C/c2ccc(O)c(O)c2)[C@H]1OC(C)=O	1.98 mmol	1.23 mmol	64 µg/mL (≈ 168 µM)	64 µg/mL (≈ 168 µM)	0.98 mmol	1.95 µM			
CCOCOc1c(OC)cc(C(=O)O[C@H](C)[C@H]2C(=O)N(SC)[C@@H]2OC(C)=O)cc1OC	inactive	inactive			inactive	0.7 µM			
CSN1C(=O)[C@H]([C@@H](C)O)[C@H]1OC(C)=O	inactive	inactive	64 µg/mL (≈ 292 µM)	> 128 µg/mL	inactive	inactive			
CO/N=C(\C(=O)N[C@@H]1C(=O)N2C(C(=O)O)=C(COC(C)=O)CS[C@H]12)c1csc(N)n1 [CEFOTAXIME]			128 µg/mL (≈ 281 µM)	> 128 µg/mL					
CSN1C(=O)C[C@@H]1OC(C)=O	inactive	inactive	32 µg/mL (≈ 183 µM)	64 µg/mL (≈ 365 µM)	inactive	inactive	32 µg/mL (≈ 183 µM)		
CSN1C(=O)[C@H]([C@@H](C)OC(=O)c2ccc(O)c(O)c2)[C@H]1OC(C)=O	1.91 mmol	1.96 mmol	128 µg/mL (≈ 360 µM)	> 128 µg/mL	1.23 mmol	0.38 µM			
CC(=O)SC1CC(=O)N1 (stereo not drawn)	inactive	inactive	32 µg/mL (≈ 220 µM)	64 µg/mL (≈ 441 µM)	inactive	inactive		inactive	
CO/N=C(\C(=O)N[C@@H]1C(=O)N2C(C(=O)O)=C(CSc3nc(=O)c(O)nn3C)CS[C@H]12)c1csc(N)n1 [CEFTRIAXONE]			8 µg/mL (≈ 14.4 µM)	> 128 µg/mL					
VITAMIN E									500 µM
COc1cc(C(=O)O[C@H](C)[C@H]2C(=O)N(SC)[C@@H]2OC(C)=O)cc(OC)c1O	0.19 mmol	0.0091 mmol	64 µg/mL (≈ 160 µM)	128 µg/mL (≈ 320 µM)	0.037 mmol	1.8 µM			
CC(O[Si](C)(C)C(C)(C)C)[C@H]1C(=O)N/C1=C\C(=O)Sc1ccccc1 (stereo partly drawn)								inactive	
CSN1CCC1=O								inactive	
O=C1O[C@H]([C@@H](O)CO)C(O)=C1O									1100 µM
